Calls of active or inactive are those of the source. The rule behind the calls is not given here.
Assays:
Porphyromonas gingivalis [1] = assay: Antibacterial activity against Porphyromonas gingivalis ATCC 33277 assessed as growth inhibition at 100 uM measured after 30 mins by WST-1 assay relative to control; format: functional; design: scale not given: the % may be the effect or the level left
Method in brief: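 P. gingivalis ATCC 33277 (10^8 cells/well) was grown to log phase in supplemented BHI under anaerobic conditions and incubated 24 h with treatments. WST-1 A405 was read 30 min after reagent addition. Growth inhibition was calculated relative to medium-only cultures, six independent replicates per condition.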

Porphyromonas gingivalis [2] = assay: Bactericidal activity against Porphyromonas gingivalis ATCC 33277 assessed as reduction in colony formation at 100 uM measured 24 hrs […] relative to control; format: functional; design: scale not given: the % may be the effect or the level left; conditions: in the assay text read “CFU assay” for “safranin staining”
Method in brief: (§1)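 P. gingivalis ATCC 33277 (10^8/well) was grown anaerobically in supplemented BHI and treated 24 h at 1, 10 or 100 μM in DMSO. Cultures were diluted 1:400 and plated on blood agar; colonies were counted after 5 days anaerobic incubation. % inhibition was based on CFUs/mL vs medium-only cultures, three independent replicates. Controls: tetracycline 2.81 μM, DMSO.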

Porphyromonas gingivalis [3] = assay: Antibacterial activity against Porphyromonas gingivalis ATCC 33277 assessed as growth inhibition at 10 uM measured after 24 hrs by WST-1 assay relative to control; format: functional; design: scale not given: the % may be the effect or the level left
Method in brief: (§2)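 Log-phase P. gingivalis ATCC 33277 was grown anaerobically in hemin/menadione-supplemented BHI, 10^8 cells/well, and treated for 24 h (DMSO vehicle). […] Derivatives: six independent replicates; controls: 42 replicates.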

Porphyromonas gingivalis [4] = assay: Antibacterial activity against Porphyromonas gingivalis ATCC 33277 assessed as growth inhibition at 1 uM measured after 24 hrs by WST-1 assay relative to control; format: functional; design: scale not given: the % may be the effect or the level left; method in brief: as §2
Porphyromonas gingivalis [5] = assay: Bactericidal activity against Porphyromonas gingivalis ATCC 33277 assessed as reduction in colony formation at 10 uM measured 24 hrs by safranin staining relative to control; format: functional; conditions: in the assay text read “CFU assay” for “safranin staining”; method in brief: as §1
Porphyromonas gingivalis [6] = assay: Antibiofilm activity against Porphyromonas gingivalis ATCC 33277 assessed as inhibition of biofilm at 10 to 100 uM measured after 48 hrs by safranin staining relative to control; format: functional; design: scale not given: the % may be the effect or the level left; conditions: dose 10-100 µM
Method in brief: (§3)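 Biofilm formation: P. gingivalis ATCC 33277 (10^8 cells/well) was grown in supplemented BHI under anaerobic conditions with gentle shaking, exposed to 10, 25, 50 or 100 μM for 48 h. Biomass was stained with 0.1% safranin and A492 measured. Biofilm growth % = 100×OD treated/OD DMSO control. Positive controls: tetracycline 2.81 μM.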

Porphyromonas gingivalis [7] = assay: Antibiofilm activity against Porphyromonas gingivalis ATCC 33277 assessed as inhibition of biofilm at 100 uM measured after 48 hrs by safranin staining relative to control; format: functional; design: scale not given: the % may be the effect or the level left; method in brief: as §3
Porphyromonas gingivalis [8] = assay: Antibiofilm activity against Porphyromonas gingivalis ATCC 33277 assessed as inhibition of biofilm at 50 uM measured after 48 hrs by safranin staining relative to control; format: functional; design: scale not given: the % may be the effect or the level left; method in brief: as §3
[9] = Cytotoxicity against human OKF6 cells assessed as reduction in cell viability at 10 uM by Annexin V-FITC/PI staining based flow cytometric analysis relative to control; format: toxicity; conditions: okf6, 10 µM
Method in brief: (§4)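 OKF6 keratinocytes were exposed 24 h to 10 or 100 μM. Apoptosis/necrosis was assessed by FITC-Annexin V staining and flow cytometry, ≥10,000 events per condition, in duplicate across two independent experiments. Controls: medium, 1% DMSO, staurosporine 8 μM.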

[10] = Cytotoxicity against human OKF6 cells assessed as reduction in cell viability at 100 uM by Annexin V-FITC/PI staining based flow cytometric analysis relative to control; format: toxicity; conditions: okf6, 100 µM; method in brief: as §4
Erythrocyte = assay: Hemolytic activity in mouse RBC upto 100 uM incubated for 1 hr; format: toxicity, cell-based
Method in brief: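 Murine red blood cells incubated with compound at 3.13 to 100 μM for 1 h at 37 °C. PBS only was the negative control; Triton X-100 (1% v/v) set 100% hemolysis.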

Porphyromonas gingivalis [11] = assay: Antibacterial activity against Porphyromonas gingivalis ATCC 33277 assessed as growth inhibition at 1 to 100 uM measured after 24 hrs by WST-1 assay relative to control; format: functional; design: scale not given: the % may be the effect or the level left; conditions: dose 1-100 µM; method in brief: as §2
Porphyromonas gingivalis [12] = assay: Antibacterial activity against Porphyromonas gingivalis at 100 uM incubated for 5 days measured by […] relative to control; format: functional; conditions: dose 10 µM; time 5 day; in the assay text read “10 uM” for “100 uM”; method in brief: as §1
[13] = Cytotoxicity against human OKF6 cells assessed as morphological change at 100 uM […]; format: toxicity, cell-based; conditions: okf6, 100 µM
Method in brief: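 OKF6 oral keratinocytes were treated 24 h at 10 or 100 μM. Cell morphology and density were examined by microscopy across the entire well. Controls: medium, 1% DMSO, staurosporine 8 μM.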

HepG2 = assay: Cytotoxicity against human HepG2 cells assessed as cell survival rate at upto 31.3 to 62.6 microg/ml measured after 24 hrs by resazurin dye based analysis relative to control; format: functional; conditions: dose 31.3-62.6 µg/ml, at 31.3 to 62.6 µg/mL
Method in brief: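 HEK-293 and HepG2 cells were maintained in DMEM with 10% FBS and 1% Pen/Strep at 37 °C, 5% CO2. Compounds were tested over 0–62.6 μg/mL. Survival values above 100% were normalized to 100%.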

Porphyromonas gingivalis [14] = assay: Antibacterial activity against Porphyromonas gingivalis assessed as reduction of CFU at 10 uM incubated for 5 days measured by […]; format: functional, organism-based; conditions: time 5.0 day; method in brief: as §1
[15] = Hemolytic activity in mouse RBC at 27 microg/ml incubated for 1 hr; format: toxicity, cell-based, Erythrocyte; conditions: mouse red blood cells (erythrocytes), at 27 µg/mL, read-out: Activity

Compound: COc1ccc(Cc2cn(CC(C)C)c3ccc([N+](=O)[O-])cc23)cc1C(=O)NS(=O)(=O)c1ccc([N+](=O)[O-])cc1
- Activity (Porphyromonas gingivalis [1]): 73%
- Activity (Porphyromonas gingivalis [2]): 100%

Compound: COc1ccc(Cc2cn(C)c3ccc([N+](=O)[O-])cc23)cc1C(=O)NS(=O)(=O)c1ccc([N+](=O)[O-])cc1
- Activity (Porphyromonas gingivalis [3]): 63%
- Activity (Porphyromonas gingivalis [4]): 0%
- Activity (Porphyromonas gingivalis [2]): 100%
- Activity (Porphyromonas gingivalis [5]): Active
- Activity (Porphyromonas gingivalis [6]): 86%

Compound: CCCCn1cc(Cc2ccc(OC)c(C(=O)NS(=O)(=O)c3ccc([N+](=O)[O-])cc3)c2)c2cc([N+](=O)[O-])ccc21
- Activity (Porphyromonas gingivalis [3]): 77%
- Activity (Porphyromonas gingivalis [2]): 100%
- Activity (Porphyromonas gingivalis [7]): 57%
- Activity (Porphyromonas gingivalis [8]): 63%
- Activity [9]: 63%
- Activity [10]: 23%
- Activity (Erythrocyte): <= 15%
- Activity (Porphyromonas gingivalis [11]): 69%
- Activity (Porphyromonas gingivalis [12]): 71%

Compound: CCCn1cc(Cc2ccc(OC)c(C(=O)NS(=O)(=O)c3ccc([N+](=O)[O-])cc3)c2)c2cc([N+](=O)[O-])ccc21
- Activity (Porphyromonas gingivalis [3]): 77%
- Activity (Porphyromonas gingivalis [2]): 100%
- Activity (Erythrocyte): <= 15%
- Activity (Porphyromonas gingivalis [11]): 60%

Compound: COc1ccc(Cc2cn(C)c3ccc([N+](=O)[O-])cc23)cc1C(=O)NS(=O)(=O)c1ccccc1Br
- Activity (Porphyromonas gingivalis [1]): 61%
- Activity (Porphyromonas gingivalis [2]): 100%
- Activity (Porphyromonas gingivalis [5]): Active
- Activity [13]: Toxic
- Activity (HepG2): >76%
- Activity (Porphyromonas gingivalis [14]): Active

Compound: CN(C)[C@@H]1C(O)=C(C(N)=O)C(=O)[C@@]2(O)C(O)=C3C(=O)c4c(O)cccc4[C@@](C)(O)[C@H]3C[C@@H]12 [TETRACYCLINE]
- Activity (Porphyromonas gingivalis [7]): 57%

Compound: C[C@@H]1[C@H](O)[C@@H](C)/C=C/C=C/C=C/C=C/C=C/C=C/C=C/[C@H](O[C@@H]2O[C@H](C)[C@@H](O)[C@H](N)[C@@H]2O)C[C@@H]2O[C@](O)(C[C@@H](O)C[C@@H](O)[C@H](O)CC[C@@H](O)C[C@@H](O)CC(=O)O[C@H]1C)C[C@H](O)[C@H]2C(=O)O [AMPHOTERICIN B]
- hemolysis at 1 h, 27 microg/ml [15]: 0%

— ChEMBL document CHEMBL5096220, “Selective Inhibition of the Periodontal Pathogen Porphyromonas gingivalis by Third-Generation Zafirlukast Derivatives” (J Med Chem, 2022)
